Screens as filed in PubChem BioAssay.
This excerpt belongs to a sample that is enriched for hits.
T cruzi inh: inhibitors of intracellular T. cruzi growth, primary screen, luminescence, NIH3T3 host cells; hit rate 1.4% among 300,000; T. cruzi beta-gal in NIH3T3, 90 h; AID 1885, 2009; inhibition, % (concentration not given with the values);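 active = mean inhibition across valid replicates above about 55%, limit read from the data; inconclusive = mean below that limit but half or more replicates reach it; inactive = mean below it, under half of replicates reach it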;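 also: signal also drops with host cell toxicity which is not excluded here; 0% = plate median of DMSO wells and 100% = zero luminescence signal; higher percent means less beta-gal luminescence so fewer parasites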
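Assay system: NIH/3T3 fibroblasts plus reporter T. cruzi. Amount: NIH/3T3 cells, 5,000 per well. Buffer or medium: DMEM, 2% fetal bovine serum. Doses: compound pinned at 50 nL/well, DMSO. Schedule: ≥90 h infection period, 3 h prior cell attachment. Signal: luminescent β-galactosidase signal after 60 min lysis. Read-out: parasite load inhibition, %.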
CHOP inhibitor: inhibitors of CHOP promoter induction, primary screen, cell-based, unfolded protein response, luciferase reporter; CHO-K1 CHOP-promoter luciferase, tunicamycin-induced, 15-18 h; inhibition, % at 10 µM; hit rate 3.8% among 220,000;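 active = compounds that reduced the stress-induced luciferase reporter signal by more than about 70% of percent inhibition, limit read from the data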;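 also: 0% = tunicamycin plus vehicle and 100% = wells without tunicamycin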
UPR XBP1 act: activators of adaptive XBP1 UPR arm, primary screen, cell-based, CHO-XBP1 luciferase reporter, luminescence, uHTS; IRE1-XBP1 UPR activation; percent of tunicamycin response, DMSO as zero; activation, % at 20 µM; hit rate 0.33% among 330,000; AID 463104, 2010;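 active = versus positive control, 20 µM dose yields 30% or more activation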;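 also: 100% = tunicamycin at 10 µg/mL and 0% = DMSO only wells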
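Material: IRE1-XBP1 luciferase reporter CHO line / Quantity: one thousand reporter cells per well / Buffer or medium: F12 with 10% serum / Compound: 20 µM single concentration, DMSO 1% / Times: 6 h treatment, 37 °C / Detection: Steady-Glo luciferase glow luminescence, 10 min after reagent addition / Benchmarks: tunicamycin high, DMSO low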
Lmaj promast: Leishmania major promastigote growth inhibition, primary screen. Leishmania major promastigotes, resazurin fluorescence viability. inhibition, % at 10 µM. hit rate 9% among 200,000. AID 1063, 2008; in the data active = inhibition above about 50%;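 also: promastigotes grown with compound for 44 hours at 28 °C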
Dynein cargo inh: inhibitors of GR-EGFP nuclear translocation, primary screen, dynein cargo transport inhibitor project, imaging, high-content, 3617.4 mouse cells; test concentration mostly 20 µM; stimulated with dexamethasone, 1 µM; active compounds read low; z-score, hits read low; hit rate 0.47% among 220,000; AID 1381, 2008;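 active = plate z-score of nuclear minus cytoplasmic receptor signal below a set negative limit, without overly bright fluorescence or cell loss, cut at about -3.5 in these data, passing the limit was not always enough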;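 also: z-score of nuclear minus cytoplasmic ring GR-EGFP intensity difference per well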
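Schedule: 48 h induction, then 1 h compound, then 30 min agonist, 37 °C. Buffer or medium: tetracycline-free induction medium containing charcoal-stripped FBS. Reagent: 1.0 µM final dexamethasone stimulus. Evaluation: nuclear versus cytoplasmic GR-EGFP signal, averaged per well. Signal: high-content fluorescence imaging after fixation.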
CHOP UPR activ: activators of apoptotic CHOP UPR arm, primary screen, cell-based, CHO-CHOP luciferase reporter, luminescence, uHTS. hit rate 0.34% among 330,000. activation, % at 10 µM. UPR activation; percent of tunicamycin response over DMSO baseline;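 active = at 10 µM dose, activation of 40% or more, normalized to positive control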;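 also: 100% = tunicamycin at 10 µg/mL and 0% = DMSO alone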
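Assay system: CHO cells with stable CHOP pathway luciferase reporter; Buffer or medium: F12 plus 10% serum; Times: 16-18 h cell attachment, then 6 h compound exposure, 37 °C; Signal: luciferase luminescence; Read-out basis: percent activation relative to tunicamycin control; Control set: tunicamycin high control, DMSO low control.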
Active calls of the source: *; ? = inconclusive; nt = no result given.

SMILES	T cruzi inh	CHOP inhibitor	UPR XBP1 act	Lmaj promast	Dynein cargo inh	CHOP UPR activ
COc1ccccc1NS(=O)(=O)c1cccc(NC(=O)c2cncc(Br)c2)c1	nt	nt	-2	nt	nt	-2
NC(=O)C1CCN(CC(=O)Nc2ccccc2C(=O)NC2CC2)CC1	nt	nt	1	nt	nt	-2
O=C(O)c1ccc(N2C(=O)C3ON(c4ccccc4)C(c4ccccc4F)C3C2=O)cc1 (configuration not stated)	-15	11	-1	-8	-0.72	0
CN(C)C(=O)c1ccccc1NC(=O)Cc1cccc2ccccc12	-1	nt	-6	nt	nt	-2
O=C(CN1C(=O)c2ccccc2C1=O)Nc1cccc(Cl)c1	-7	nt	-3	nt	nt	-1
CCOc1cccc(NC(=O)C2CC(=O)N(C)C(=Nc3cccc(F)c3)S2)c1 (configuration not stated)	26	91*	-3	21	-0.9	1
CN(C(=O)c1ccc(Br)o1)C1(C)CCS(=O)(=O)C1 (configuration not stated)	-2	nt	-2	nt	nt	-1
CCN(CCO)C1CC(=O)N(c2ccccc2C)C1=O (configuration not stated)	-7	8	-2	60*	-0.66	-1
CCCCN(C)CCNC(=O)c1nn(-c2ccc(OC)cc2)c(=O)c2c1c1ccccc1n2C	61*	-5	-1	16	-0.11	-2
Cc1cc(C)c(NC(=S)NCCCSC2CCCCC2)c(C)c1	52	-12	-1	57*	3.4	0
Oc1cc(OCc2ccccc2)ccc1-c1[nH]ncc1-c1ccccc1	1	5	-2	nt	0.96	0
Fc1ccccc1-c1nc2nc3ccccc3nc2n1CC1CCCO1 (configuration not stated)	29	-11	-1	nt	-0.28	1
O=C(CSc1cccc(C(F)(F)F)c1)Nc1cc(S(=O)(=O)N2CCCC2)ccc1Cl	4	28	1	55*	0.12	1
Cc1noc(NS(=O)(=O)c2ccc(N/C=C/C(=O)c3ccc(F)cc3)cc2)c1C	-5	14	-2	-8	2.3	-3
COc1ccc(N2C(=NC(=O)C(C)Oc3ccccc3)SC3CS(=O)(=O)CC32)cc1 (configuration not stated)	-7	nt	-2	nt	nt	0
NC(=S)N=Nc1c(O)n(CCCl)c2ccc(Br)cc12	25	-37	8	nt	-0.67	1
CCCCC(c1nnnn1C1CCCC1)N1CCN(C(=O)c2ccco2)CC1 (configuration not stated)	8	-4	-4	58*	-0.85	0
Cc1ccc(N/N=C2\CS(=O)(=O)N(C)c3ccsc32)cc1	64*	15	5	1	-0.45	2
CCOC(=O)C1=C(C)NC(C)=C(C(=O)OCC)C1C(=O)OCC(=O)NCCc1ccc(S(N)(=O)=O)cc1	-6	nt	-3	nt	nt	-1
COC(=O)c1cc(C(=O)OC)cc(-n2c(C)cc(C(=O)CC#N)c2C)c1	-8	21	1	95*	0.13	1
Cc1nn(-c2ccccc2)c(N2CCCC2)c1/C=N/NC(=O)c1cc(-c2ccccc2)nc2ccccc12	63*	35	0	36	-0.7	4
O=C1OC(c2ccc(F)cc2)=C/C1=C\c1ccc([N+](=O)[O-])o1	66*	25	3	100*	-2.5	6
CC(=O)c1ccc(OCCCN2CCCCC2)cc1	-13	-20	-1	88*	-0.1	-1
COc1ccc(C=C2C(=O)c3ccccc3C2=O)cc1O	-17	-17	-2	14	-0.56	2
Cc1ccc(S(=O)(=O)N2CCOCC2)cc1NC(=O)COC(=O)Cn1c(C)csc1=O	0	nt	-2	nt	nt	0
SMILES	T cruzi inh	CHOP inhibitor	UPR XBP1 act	Lmaj promast	Dynein cargo inh	CHOP UPR activ
CCC(O)C1CCN(C(=O)c2ccc(OC3CCN(Cc4ccccn4)CC3)cc2)CC1 (configuration not stated)	-2	nt	-9	nt	nt	-2
O=C(Nc1cccc2ccccc12)N1CC=C(c2ccccc2)CC1	9	-8	-1	-6	0.17	-1
CCN1CCCC1CNC(=O)c1cc(COc2ccc(C)c(C)c2)on1 (configuration not stated)	23	nt	1	nt	nt	4
c1ccc(Cn2c3ccccc3c3nnc(SCCN4CCCCC4)nc32)cc1	69*	-5	-1	nt	-0.0066	3
CC(=O)c1c(C)[nH]c(C(=O)Nc2nc(-c3ccc(Cl)cc3)cs2)c1C	29	35	6	11	0.14	1
O=C(O)c1ccccc1C(=O)Nc1ccc(Br)c(C(F)(F)F)c1	-18	-1	3	nt	0.36	2
CCOC(=O)N1CCN(C2CCCN(C(=O)c3cccc(N(C)C)c3)C2)CC1 (configuration not stated)	-10	nt	1	nt	nt	1
O=C1[C@H]2[C@@H](c3ccc(Cl)cc3)N3C(=O)N(c4cccc(Br)c4)C(=O)[C@@]3(Cc3ccc(Cl)cc3)[C@H]2C(=O)N1C1CCCCC1	65*	nt	3	nt	nt	0
CC(=O)Nc1ccc(S(=O)(=O)NC2=C(N3CCN(Cc4ccccc4)CC3)C(=O)c3ccccc3C2=O)cc1	1	28	nt	99*	-0.57	nt
N#Cc1nc(Cc2cccc3ccccc23)oc1NCCN1CCOCC1	1	50	-1	72*	0.7	1
CC(C)(C)c1ccc(C(=O)N/N=C/c2cccc(Cl)c2)cc1	36	-20	2	44	-0.044	5
CCCN1CCN(C(=O)CCCn2c(C)c3cnn(-c4ccccc4)c(=O)c3c2C)CC1	3	-5	-3	85*	-1.1	0
CC1CC(C)CN(C(=O)/C(=C\c2ccccc2)c2ccccc2)C1 (configuration not stated)	0	68	-2	96*	-0.52	1
COCCn1c(SCC(=O)N2CC(=O)Nc3ccccc32)nc2ccccc21	-1	5	-4	52*	-0.72	3
Cc1ccc(NC(=O)COc2cccc(/C=C3\SC(=S)N(CCC(=O)O)C3=O)c2)cc1Cl	15	98*	0	nt	-0.43	0
Cc1cc2cc(C(c3nnnn3Cc3ccco3)N3CCc4ccccc43)c(=O)[nH]c2cc1C (configuration not stated)	9	86*	-3	20	-0.4	0
N#CCCn1cc(/C=N/NC(N)=S)c(-c2ccc(-c3ccccc3)cc2)n1	63*	-51	4	34	0.93	0
Cc1ccc(S(=O)(=O)N/N=C\c2ccc([N+](=O)[O-])o2)cc1	6	31	4	87*	-2.2	0
COc1ccc(S(=O)(=O)N2Cc3ccccc3CC2C(=O)Nc2nccs2)cc1OC (configuration not stated)	8	13	0	8	-0.45	6
CCOC(=O)CNc1nc(Cl)nc(Nc2ccc(Cl)cc2)n1	-4	25	-1	nt	0.64	0
COC(=O)c1c(NC(=O)C2CC(=O)NN2Cc2ccccc2)sc(C)c1C (configuration not stated)	17	-1	6	100*	-0.66	0
